In brackets after ≈: the same amount, converted by molar mass.
Tests used:
Format in all cases: functional
[1] = tested on: Staphylococcus epidermidis; experiment: Antimicrobial activity against methicillin-susceptible coagulase-negative Staphylococcus epidermidis after 24 hrs by broth microdilution method
Outline: (§1)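 Clinical isolates came from blood, body fluids, genital secretions, pus or sputum, identified conventionally or by Vitek. MICs were run by CLSI M7-A6 broth microdilution in Mueller-Hinton broth with 5 × 10^5 CFU/ml inoculum. Agents were twofold serially diluted, starting from 10% DMSO. Drug-free and uninoculated controls were included. Plates were incubated aerobically at 37°C for 24 h; MIC is the lowest concentration giving no visible growth.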

Staphylococcus aureus [2] = experiment: Antimicrobial activity against methicillin-susceptible Staphylococcus aureus after 24 hrs by broth microdilution method; outline: as §1
[3] = tested on: Staphylococcus epidermidis; experiment: Antimicrobial activity against methicillin-resistant coagulase-negative Staphylococcus epidermidis after 24 hrs by broth microdilution method; outline: as §1
Staphylococcus hominis [4] = experiment: Antimicrobial activity against methicillin-susceptible coagulase-negative Staphylococcus hominis assessed as intermediate resistant isolates after 24 hrs by broth microdilution method; details: pooled result: one value given for 5 cell lines, strains, targets or settings
Staphylococcus simulans [5] = experiment: Bactericidal activity against methicillin-resistant coagulase-negative Staphylococcus simulans after 24 hrs by plate counting method
Outline: (§2)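 Clinical staphylococcal isolates from patient body fluids, blood, genital secretions, pus or sputum; species by conventional methods or Vitek. Twofold dilutions in Mueller-Hinton broth, inoculum 5 × 10^5 CFU/ml, 37°C aerobic 24 h (CLSI M7-A6 microdilution). About 100 μl from each well without visible growth spread on MHA; 37°C 24 h. MBC = lowest concentration giving no growth on agar.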

Staphylococcus hominis [6] = experiment: Antimicrobial activity against methicillin-susceptible coagulase-negative Staphylococcus hominis after 24 hrs by broth microdilution method; outline: as §1
[7] = tested on: Staphylococcus epidermidis; experiment: Antimicrobial activity against methicillin-susceptible coagulase-negative Staphylococcus epidermidis assessed as susceptible isolates after 24 hrs by broth microdilution method
[8] = tested on: Staphylococcus haemolyticus; experiment: Antimicrobial activity against methicillin-resistant coagulase-negative Staphylococcus haemolyticus assessed as intermediate resistant isolates after 24 hrs by broth microdilution method
Staphylococcus hominis [9] = experiment: Antimicrobial activity against methicillin-susceptible coagulase-negative Staphylococcus hominis assessed as susceptible isolates after 24 hrs by broth microdilution method
Staphylococcus simulans [10] = experiment: Antimicrobial activity against methicillin-resistant coagulase-negative Staphylococcus simulans assessed as susceptible isolates after 24 hrs by broth microdilution method
[11] = tested on: Staphylococcus haemolyticus; experiment: Antimicrobial activity against methicillin-susceptible coagulase-negative Staphylococcus haemolyticus after 24 hrs by broth microdilution method; outline: as §1
[12] = tested on: Staphylococcus epidermidis; experiment: Antimicrobial activity against methicillin-susceptible coagulase-negative Staphylococcus epidermidis assessed as resistant isolates after 24 hrs by broth microdilution method
[13] = tested on: Staphylococcus haemolyticus; experiment: Antimicrobial activity against methicillin-resistant coagulase-negative Staphylococcus haemolyticus assessed as resistant isolates after 24 hrs by broth microdilution method
Mammaliicoccus sciuri [14] = experiment: Antimicrobial activity against methicillin-resistant coagulase-negative Staphylococcus sciuri assessed as susceptible isolates after 24 hrs by broth microdilution method
Staphylococcus simulans [15] = experiment: Antimicrobial activity against methicillin-susceptible coagulase-negative Staphylococcus simulans assessed as susceptible isolates after 24 hrs by broth microdilution method
Outline: (§3)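 Clinical isolates from blood, body fluids, pus, sputum or genital secretions, identified conventionally or by Vitek, were tested alongside ATCC 29213 and ATCC 12228 controls. CLSI M7-A6 broth microdilution in Mueller-Hinton broth used twofold dilutions from a 10% DMSO solution and 5 × 10^5 CFU/ml inoculum. Drug-free and uninoculated wells served as controls; incubation was aerobic at 37°C for 24 h. MIC was the lowest concentration with no visible growth.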

Staphylococcus simulans [16] = experiment: Antimicrobial activity against methicillin-resistant coagulase-negative Staphylococcus simulans after 24 hrs by broth microdilution method; outline: as §1
Staphylococcus hominis [17] = experiment: Bactericidal activity against methicillin-susceptible coagulase-negative Staphylococcus hominis after 24 hrs by plate counting method; outline: as §2
Mammaliicoccus sciuri [18] = experiment: Antimicrobial activity against methicillin-resistant coagulase-negative Staphylococcus sciuri assessed as resistant isolates after 24 hrs by broth microdilution method
[19] = tested on: Staphylococcus epidermidis; experiment: Antimicrobial activity against methicillin-resistant coagulase-negative Staphylococcus epidermidis assessed as resistant isolates after 24 hrs by broth microdilution method
[20] = tested on: Staphylococcus haemolyticus; experiment: Bactericidal activity against methicillin-resistant coagulase-negative Staphylococcus haemolyticus after 24 hrs by plate counting method
[21] = tested on: Staphylococcus epidermidis; experiment: Antimicrobial activity against methicillin-resistant coagulase-negative Staphylococcus epidermidis assessed as intermediate resistant isolates after 24 hrs by broth microdilution method
[22] = tested on: Staphylococcus haemolyticus; experiment: Antimicrobial activity against methicillin-susceptible coagulase-negative Staphylococcus haemolyticus assessed as susceptible isolates after 24 hrs by broth microdilution method
Mammaliicoccus sciuri [23] = experiment: Antimicrobial activity against methicillin-susceptible coagulase-negative Staphylococcus sciuri assessed as susceptible isolates after 24 hrs by broth microdilution method; outline: as §3
Staphylococcus simulans [24] = experiment: Antimicrobial activity against methicillin-susceptible coagulase-negative Staphylococcus simulans assessed as resistant isolates after 24 hrs by broth microdilution method
Staphylococcus hominis [25] = experiment: Bactericidal activity against methicillin-resistant coagulase-negative Staphylococcus hominis after 24 hrs by plate counting method
Staphylococcus simulans [26] = experiment: Bactericidal activity against methicillin-susceptible coagulase-negative Staphylococcus simulans after 24 hrs by plate counting method; outline: as §2
[27] = tested on: Staphylococcus haemolyticus; experiment: Antimicrobial activity against methicillin-resistant coagulase-negative Staphylococcus haemolyticus assessed as susceptible isolates after 24 hrs by broth microdilution method
Staphylococcus aureus [28] = experiment: Antimicrobial activity against methicillin-susceptible Staphylococcus aureus assessed as intermediate resistant isolates after 24 hrs by broth microdilution method
Staphylococcus aureus [29] = experiment: Antimicrobial activity against methicillin-resistant Staphylococcus aureus assessed as susceptible isolates after 24 hrs by broth microdilution method
Staphylococcus hominis [30] = experiment: Antimicrobial activity against methicillin-resistant coagulase-negative Staphylococcus hominis after 24 hrs by broth microdilution method; outline: as §1
Mammaliicoccus sciuri [31] = experiment: Bactericidal activity against methicillin-resistant coagulase-negative Staphylococcus sciuri after 24 hrs by plate counting method; outline: as §2
[32] = tested on: Staphylococcus haemolyticus; experiment: Bactericidal activity against methicillin-susceptible coagulase-negative Staphylococcus haemolyticus after 24 hrs by plate counting method; outline: as §2
[33] = tested on: Staphylococcus epidermidis; experiment: Bactericidal activity against methicillin-resistant coagulase-negative Staphylococcus epidermidis after 24 hrs by plate counting method
Staphylococcus aureus [34] = experiment: Antimicrobial activity against methicillin-resistant Staphylococcus aureus after 24 hrs by broth microdilution method; outline: as §1
Staphylococcus aureus [35] = experiment: Antimicrobial activity against methicillin-susceptible Staphylococcus aureus assessed as susceptible isolates after 24 hrs by broth microdilution method
[36] = Staphylococcus haemolyticus, 24 h

**Q.** With `CN(C)[C@@H]1C(O)=C(C(N)=O)C(=O)[C@@]2(O)C(O)=C3C(=O)c4c(O)cccc4[C@@](C)(O)[C@H]3C[C@@H]12` [TETRACYCLINE] as the compound, how does the MIC [1] read?
**A.** Its MIC is 0.5 µg/mL (≈ 1.13 µM).

**Q.** And the MIC50 [1]?
**A.** Its MIC50 is 0.5 µg/mL (≈ 1.13 µM).

**Q.** And the MIC90 [1]?
**A.** The MIC90 was 32 µg/mL (≈ 72 µM).

**Q.** And the MIC50 (Staphylococcus aureus [2])?
**A.** Its MIC50 is 4 µg/mL (≈ 9 µM).

**Q.** What about the MIC90 (Staphylococcus aureus [2]) of the same compound?
**A.** Its MIC90 is 8 µg/mL (≈ 18 µM).

**Q.** And the MIC50 [3]?
**A.** The MIC50 was 1 µg/mL (≈ 2.25 µM).

**Q.** And the MIC90 [3]?
**A.** The MIC90 was 64 µg/mL (≈ 144 µM).

**Q.** What about the Activity (Staphylococcus hominis [4]) of the same compound?
**A.** The Activity was 19%.

**Q.** And the MBC50 (Staphylococcus simulans [5])?
**A.** The MBC50 was 4 µg/mL (≈ 9 µM).

**Q.** And the MBC (Staphylococcus simulans [5]; Staphylococcus simulans, 24 h)?
**A.** Its MBC is 0.5 µg/mL (≈ 1.13 µM).

**Q.** And the MIC (Staphylococcus hominis [6])?
**A.** The MIC was 0.5 µg/mL (≈ 1.13 µM).

**Q.** And the MIC50 (Staphylococcus hominis [6])?
**A.** The MIC50 was 0.5 µg/mL (≈ 1.13 µM).

**Q.** And the MIC90 (Staphylococcus hominis [6])?
**A.** The MIC90 was 32 µg/mL (≈ 72 µM).

**Q.** And the Activity [7]?
**A.** The Activity was 69%.

**Q.** What about the Activity [8] of the same compound?
**A.** The Activity was 7%.

**Q.** What about the Activity (Staphylococcus hominis [9]) of the same compound?
**A.** Its Activity is 69%.

**Q.** And the Activity (Staphylococcus simulans [10])?
**A.** The Activity was 7%.

**Q.** And the MIC [11]?
**A.** Its MIC is 0.5 µg/mL (≈ 1.13 µM).

**Q.** And the MIC50 [11]?
**A.** Its MIC50 is 0.5 µg/mL (≈ 1.13 µM).

**Q.** What about the MIC90 [11] of the same compound?
**A.** The MIC90 was 32 µg/mL (≈ 72 µM).

**Q.** And the Activity [12]?
**A.** Its Activity is 12%.

**Q.** And the Activity [13]?
**A.** Its Activity is 75%.

**Q.** And the Activity (Mammaliicoccus sciuri [14])?
**A.** The Activity was 7%.

**Q.** What about the Activity (Staphylococcus simulans [15]) of the same compound?
**A.** The Activity was 69%.

**Q.** What about the MIC50 (Staphylococcus simulans [16]) of the same compound?
**A.** Its MIC50 is 1 µg/mL (≈ 2.25 µM).

**Q.** And the MIC90 (Staphylococcus simulans [16])?
**A.** Its MIC90 is 64 µg/mL (≈ 144 µM).

**Q.** What about the MBC50 (Staphylococcus hominis [17]) of the same compound?
**A.** The MBC50 was 8 µg/mL (≈ 18 µM).

**Q.** And the MBC90 (Staphylococcus hominis [17])?
**A.** Its MBC90 is 128 µg/mL (≈ 288 µM).

**Q.** And the MBC (Staphylococcus hominis [17]; Staphylococcus hominis, 24 h)?
**A.** Its MBC is 1 µg/mL (≈ 2.25 µM).

**Q.** What about the Activity (Mammaliicoccus sciuri [18]) of the same compound?
**A.** The Activity was 75%.

**Q.** And the Activity [19]?
**A.** The Activity was 75%.

**Q.** What about the MBC50 [20] of the same compound?
**A.** Its MBC50 is 4 µg/mL (≈ 9 µM).

**Q.** And the MBC [20, 36]?
**A.** The MBC was 0.5 µg/mL (≈ 1.13 µM).

**Q.** And the Activity [21]?
**A.** Its Activity is 7%.

**Q.** What about the Activity [22] of the same compound?
**A.** The Activity was 69%.

**Q.** And the Activity (Mammaliicoccus sciuri [23])?
**A.** The Activity was 69%.

**Q.** What about the Activity (Staphylococcus simulans [24]) of the same compound?
**A.** Its Activity is 4%.

**Q.** What about the MBC50 (Staphylococcus hominis [25]) of the same compound?
**A.** The MBC50 was 4 µg/mL (≈ 9 µM).

**Q.** What about the MBC (Staphylococcus hominis [25]; Staphylococcus hominis, 24 h) of the same compound?
**A.** Its MBC is 0.5 µg/mL (≈ 1.13 µM).

**Q.** What about the MBC50 (Staphylococcus simulans [26]) of the same compound?
**A.** Its MBC50 is 8 µg/mL (≈ 18 µM).

**Q.** What about the MBC90 (Staphylococcus simulans [26]) of the same compound?
**A.** The MBC90 was 128 µg/mL (≈ 288 µM).

**Q.** And the MBC (Staphylococcus simulans [26]; Staphylococcus simulans, 24 h)?
**A.** The MBC was 1 µg/mL (≈ 2.25 µM).

**Q.** And the Activity [27]?
**A.** Its Activity is 18%.

**Q.** And the Activity (Staphylococcus aureus [28])?
**A.** The Activity was 19%.

**Q.** What about the Activity (Staphylococcus aureus [29]) of the same compound?
**A.** The Activity was 30%.

**Q.** And the MIC50 (Staphylococcus hominis [30])?
**A.** Its MIC50 is 1 µg/mL (≈ 2.25 µM).

**Q.** What about the MIC90 (Staphylococcus hominis [30]) of the same compound?
**A.** Its MIC90 is 64 µg/mL (≈ 144 µM).

**Q.** And the MBC50 (Mammaliicoccus sciuri [31])?
**A.** The MBC50 was 4 µg/mL (≈ 9 µM).

**Q.** What about the MBC (Mammaliicoccus sciuri [31]; Mammaliicoccus sciuri, 24 h) of the same compound?
**A.** Its MBC is 0.5 µg/mL (≈ 1.13 µM).

**Q.** What about the MBC50 [32] of the same compound?
**A.** The MBC50 was 8 µg/mL (≈ 18 µM).

**Q.** And the MBC90 [32]?
**A.** The MBC90 was 128 µg/mL (≈ 288 µM).

**Q.** And the MBC [32, 36]?
**A.** The MBC was 1 µg/mL (≈ 2.25 µM).

**Q.** What about the MBC50 [33] of the same compound?
**A.** The MBC50 was 4 µg/mL (≈ 9 µM).

**Q.** What about the MBC ([33]; Staphylococcus epidermidis, 24 h) of the same compound?
**A.** The MBC was 0.5 µg/mL (≈ 1.13 µM).

**Q.** And the MIC50 (Staphylococcus aureus [34])?
**A.** The MIC50 was 16 µg/mL (≈ 36 µM).

**Q.** And the MIC90 (Staphylococcus aureus [34])?
**A.** The MIC90 was 32 µg/mL (≈ 72 µM).

**Q.** And the Activity (Staphylococcus aureus [35])?
**A.** The Activity was 70%.

Reference: ChEMBL document CHEMBL1649231, “In vitro activities of panduratin A against clinical Staphylococcus strains” (2009)
